The structures appear in SMILES notation. The source made the active and inactive calls. No cut-off for these calls is given here.

The values that follow come from ChEMBL document CHEMBL2016463, “A Novel (18)F-Labeled Imidazo[2,1-b]benzothiazole (IBT) for High-Contrast PET Imaging of β-Amyloid Plaques” (ACS Med Chem Lett, 2011).

Data set [1] relates to Cortex. Nature of the data set: Drug uptake in APP/PS1 Alzheimer's disease mouse brain cortex at 4 MBq at 45 mins postinjection by dual label autoradiography relative to control. Type of data set: ADME, organism-based. Particulars: in vivo, 0.75 h. In outline:
(§1)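 Multimodal study of one 25-month-old APP/PS1 Tg mouse, with a 28-month-old control. Tail-vein coinjection of 18F tracer plus [3H]-reference: 13.5 + 4.0 MBq (Tg) or 10.0 + 3.7 MBq (control). Mice underwent µPET/CT for 45 min in list mode and were killed at 45 min. Ex vivo work included regional brain biodistribution and dual-label (3H/18F) digital autoradiography on 12 µm axial sections.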

In data set [2] the test system is Cortex. Nature of the data set: Drug uptake in APP/PS1 Alzheimer's disease mouse brain cortex at 4 MBq at 45 mins postinjection by uPET/CT analysis relative to control. It counts as ADME, organism-based. Particulars: in vivo, 0.75 h. In outline: as §1
The test system of data set [3] is Brain. Nature of the data set: Drug uptake in Balb-C mouse brain at 4 to 6 MBq, iv after 5 mins by gamma counting relative to [11C]Pittsburgh compound B. Type of data set: ADME, organism-based. Particulars: in vivo. An outline of the steps: (§2)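 Male Balb-C mice received tracer or [11C] reference. Brain uptake was measured at 5 and 30 min pi and reported as mean ± SD, n ≥ 4.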

In data set [4] the test system is Brain. Nature of the data set: Drug uptake in Balb-C mouse brain at 4 to 6 MBq, iv after 30 mins by gamma counting relative to [11C]Pittsburgh compound B. It counts as ADME, organism-based. Particulars: in vivo, 0.5 h. In outline: as §2
Data set [5] has as its system Cortex. Nature of the data set: Binding affinity to amyloid beta plaque in APP/PS1 Alzheimer's disease mouse brain cortex at 13.5 MBq after 45 mins postinjection by immunohistochemistry analysis relative to control. It counts as functional, organism-based. Details: dose or concentration left out as unconfirmed. Particulars: tested as the 18F-labelled form.
Data set [6] concerns Brain. Nature of the data set: Ratio of drug uptake in Alzheimer's disease patient brain to healthy human brain. To be noted: in vivo. It counts as ADME, tissue-based.
Data set [7] has as its system Brain. In words: Drug uptake in APP/PS1 Alzheimer's disease mouse brain cortex at 11.7 +/- 4.1 MBq at 36 to 45 mins postinjection by uPET analysis relative to control. Type of data set: ADME, organism-based. Particulars: in vivo. An outline of the steps: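 APP/PS1 (homozygous) Tg mice, 24.0 ± 0.4 months old (n = 7), and age-matched C57B6/J controls, 25 ± 2 months old (n = 3). Each mouse got a single bolus of 18F tracer: 11.7 ± 4.1 MBq for Tg, 11.5 ± 3.4 MBq for controls. Images are µPET frames summed over 36–45 min pi, with CT overlaid on an MRI template. Cortical and cerebellar VOI TACs and cortex/cerebellum ratios were derived.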

Data set [8] is described as follows: Metabolic stability in Balb-C mouse brain at 21 to 32 MBq, iv after 30 mins by gamma counting. Type of data set: ADME, organism-based. To be noted: read-out: Stability. In outline:
(§3)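 Balb-C mice were sampled for blood and brain tissue at 10 and 30 min pi. Radioactivity speciation is given as % intact tracer.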

In data set [9] the test system is Cortex. Nature of the data set: Drug uptake in APP/PS1 Alzheimer's disease mouse brain cortex at 13.5 MBq at 45 mins postinjection by uPET/CT analysis relative to control. Type of data set: ADME, organism-based. To be noted: in vivo, 0.75 h. An outline of the steps:
as §1

Data set [10] is described as follows: Metabolic stability in Balb-C mouse blood at 21 to 32 MBq, iv after 30 mins by gamma counting. It counts as ADME, organism-based. To be noted: read-out: Stability. An outline of the steps:
as §3

Data set [11] in a line: Metabolic stability in Balb-C mouse blood at 21 to 32 MBq, iv after 10 mins by gamma counting. Type of data set: ADME, organism-based. Particulars: read-out: Stability. An outline of the steps: as §3
Data set [12] relates to Cortex. In words: Drug uptake in APP/PS1 Alzheimer's disease mouse brain cortex at 13.5 MBq at 45 mins postinjection by dual label autoradiography relative to control. Type of data set: ADME, organism-based. Particulars: in vivo, 0.75 h. In outline: as §1
Data set [13] deals with T1, Amyloid-beta precursor protein (Homo sapiens, UniProt P05067). In words: Displacement of [3H]Pittsburgh compound B from human Abeta1-42 after 3 hrs by liquid scintillation counting. On the technique in general: In a radioligand displacement assay an active substance lowers the binding of a labelled ligand.
In data set [14] the target is T1, Amyloid-beta precursor protein. Nature of the data set: Displacement of [3H]Pittsburgh compound B from human Abeta1-40 after 3 hrs by liquid scintillation counting.
The nature of data set [15]: Metabolic stability in Balb-C mouse brain at 21 to 32 MBq, iv after 10 mins by gamma counting. It counts as ADME, organism-based. To be noted: read-out: Stability. An outline of the steps: as §3
Data set [16] has as its system Cortex. Nature of the data set: Binding affinity to amyloid beta plaque in APP/PS1 Alzheimer's disease mouse brain cortex at 4 MBq after 45 mins postinjection by immunohistochemistry analysis relative to control. It counts as functional, organism-based. Set-up: dose or concentration left out as unconfirmed. Particulars: tested as the 3H-labelled form.

T1 sequence (P05067 whole entry): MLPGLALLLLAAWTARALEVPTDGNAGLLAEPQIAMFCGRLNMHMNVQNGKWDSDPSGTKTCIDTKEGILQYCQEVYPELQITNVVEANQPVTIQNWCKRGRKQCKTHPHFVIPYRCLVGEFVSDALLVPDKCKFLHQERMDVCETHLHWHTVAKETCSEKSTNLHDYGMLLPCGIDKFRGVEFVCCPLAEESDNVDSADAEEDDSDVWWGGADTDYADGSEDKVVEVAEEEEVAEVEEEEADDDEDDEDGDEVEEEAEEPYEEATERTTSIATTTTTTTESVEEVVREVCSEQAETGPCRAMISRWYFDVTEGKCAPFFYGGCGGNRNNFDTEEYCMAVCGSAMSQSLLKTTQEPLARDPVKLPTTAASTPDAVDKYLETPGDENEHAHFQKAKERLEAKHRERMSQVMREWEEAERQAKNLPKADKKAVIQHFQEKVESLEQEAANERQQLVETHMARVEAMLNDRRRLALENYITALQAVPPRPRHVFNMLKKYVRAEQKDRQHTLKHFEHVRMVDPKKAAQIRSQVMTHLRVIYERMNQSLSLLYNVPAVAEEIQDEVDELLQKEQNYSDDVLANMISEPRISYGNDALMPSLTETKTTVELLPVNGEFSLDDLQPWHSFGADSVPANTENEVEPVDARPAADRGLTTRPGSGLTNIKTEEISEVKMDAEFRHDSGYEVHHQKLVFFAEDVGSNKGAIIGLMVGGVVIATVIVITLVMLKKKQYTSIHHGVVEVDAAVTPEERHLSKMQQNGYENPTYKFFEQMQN

Consider `[3H]Oc1ccc2nc(-c3ccc(NC)cc3)sc2c1`, for which the Drug uptake entry in [1] and in data set [2] was “Active” in each case.

As for `[11CH3]Nc1ccc(-c2nc3ccc(O)cc3s2)cc1` [PITTSBURGH COMPOUND B], the Drug uptake result in data set [3] and in data set [4] was “Active” in each case.

On to `CNc1ccc(-c2cn3c(n2)sc2cc(OCCF)ccc23)cc1`, for which, in data set [5], the outcome was Active.

In the case of `CC(=C(C#N)C#N)c1ccc2cc(N(C)CC[18F])ccc2c1`, the Ratio in data set [6] turned out to be 1.3.

As to `CNc1ccc(-c2cn3c(n2)sc2cc(OCC[18F])ccc23)cc1`, the Drug uptake result in data set [7], in data set [9], in [3], in data set [12] and in data set [4] was “Active” throughout. The remaining at 0.5 h in [8] came to 88%; in data set [10] it was 5%. In addition, the results for the remaining at 10 min in data set [11] and in data set [15] were 12% and 92%, respectively. Besides, the Ki in data set [13] came out at 3.2 nM; in data set [14], 2.1 nM.

In the case of `CNc1ccc(/C=C/c2ccc(OCCOCCOCC[18F])cc2)cc1` [FLORBETABEN F18], in [6], the Ratio was 1.5.

As to `CNc1ccc(-c2nc3ccc(O)cc3s2)cc1`, in data set [16], the result was Active.

For orientation: Ki means the dissociation constant of the complex between target and ligand, obtained from inhibition or displacement.
